Test results reported in article PMC8905529 (RSC Chemical Biology, 2022).
Where a SMILES comes first, the peptide text is derived from it. [ ]: non-standard residue; d: D form. Cha = N[C@@H](CC1CCCCC1)C(=O)O; hLeu = CC(C)CC[C@H](N)C(=O)O

Key:
trypsin = assay: Enzymatic; assay type: in vitro ADME; settings: trypsin in PBS, pH 7.4
Procedure, shortened: (§1)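 Test peptide at 0.33 mM final in PBS (pH 7.4) with trypsin or chymotrypsin at 0.05 μg mL−1 final. Incubated at 37 °C with shaking (200 rpm) for 24 h. Fragments were identified by MALDI-TOF MS and ESI-TOF LC-MS.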

chymotrypsin = assay: Enzymatic; assay type: in vitro ADME; settings: chymotrypsin in PBS, pH 7.4
Procedure, shortened: as §1

ComD1 receptor [1] = molecular target: T1, ComD1 receptor (Streptococcus pneumoniae serotype 2, UniProt A0A0H2ZM50); assay: β-galactosidase competitive inhibition reporter assay, D39pcomX::lacZ; assay type: cell-based
T1 sequence (A0A0H2ZM50 1-441): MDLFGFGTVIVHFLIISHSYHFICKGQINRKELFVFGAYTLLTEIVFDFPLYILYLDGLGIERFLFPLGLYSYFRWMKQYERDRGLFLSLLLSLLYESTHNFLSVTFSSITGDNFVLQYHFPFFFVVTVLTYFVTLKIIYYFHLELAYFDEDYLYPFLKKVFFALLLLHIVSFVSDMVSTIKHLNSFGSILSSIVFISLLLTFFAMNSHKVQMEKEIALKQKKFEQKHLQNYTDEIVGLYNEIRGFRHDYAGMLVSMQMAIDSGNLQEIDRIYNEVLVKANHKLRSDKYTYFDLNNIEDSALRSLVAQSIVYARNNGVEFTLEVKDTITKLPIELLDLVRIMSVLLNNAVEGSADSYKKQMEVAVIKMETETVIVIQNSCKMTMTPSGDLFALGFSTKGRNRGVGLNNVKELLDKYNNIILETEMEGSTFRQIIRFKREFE
Procedure, shortened: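 Early-exponential D39pcomX::lacZ in THY (OD600 0.30–0.35) was incubated 30 min at 37 °C. Cells were then Triton X-100-lysed and given ONPG (0.4 mg mL−1) for 3 h at 37 °C, quenched with sodium carbonate, and read at OD420/550 for Miller units.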

ComD1 receptor [2] = molecular target: T1, ComD1 receptor; assay: β-galactosidase activation reporter assay, D39pcomX::lacZ; assay type: cell-based
Procedure, shortened: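 D39pcomX::lacZ was grown on THY agar (5% horse serum, 4 μg mL−1 chloramphenicol), then in THY overnight, diluted 1:50 and grown to OD600 0.30–0.35. […] After 30 min at 37 °C, cells were lysed with Triton X-100 and given ONPG (0.4 mg mL−1, pH 7.0) for 3 h. Reads: OD420/550, Miller units; EC50 by nonlinear regression.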

Row | SMILES | half-life at 0.33 mM (trypsin) [h] | half-life at 0.33 mM (chymotrypsin) [h] | IC50 (ComD1 receptor [1]) [nM] | EC50 (ComD1 receptor [2]) [nM]
1 | CC[C@H](C)[C@H](NC(=O)[C@H](Cc1ccccc1)NC(=O)[C@H](CC(=O)O)NC(=O)[C@H](CCCNC(=N)N)NC(=O)[C@H](Cc1ccccc1)NC(=O)[C@H](Cc1ccccc1)NC(=O)[C@H](CCCCN)NC(=O)[C@H](CO)NC(=O)[C@H](CC(C)C)NC(=O)[C@H](CCCNC(=N)N)NC(=O)[C@H](CCSC)NC(=O)[C@@H](N)CCC(=O)O)C(=O)N[C@@H](CC(C)C)C(=O)N[C@@H](CCC(N)=O)C(=O)N[C@@H](CCCNC(=N)N)C(=O)N[C@@H](CCCCN)C(=O)N[C@@H](CCCCN)C(=O)O [CSP1, reference compound] | 0.5 | 1 |  | 
2 | CSCC[C@H](NC(=O)[C@H](C)N)C(=O)N[C@@H](CCCNC(=N)N)C(=O)N[C@@H](CC(C)C)C(=O)N[C@@H](CO)C(=O)N[C@@H](CCCCN)C(=O)N[C@@H](CC1CCCCC1)C(=O)N[C@@H](Cc1ccccc1)C(=O)N[C@@H](CCCNC(=N)N)C(=O)N[C@@H](CC(=O)O)C(=O)N[C@@H](Cc1ccccc1)C(=O)N[C@@H](CC1CCCCC1)C(=O)N[C@@H](CC(C)C)C(=O)N[C@@H](CCC(N)=O)C(=O)N[C@@H](CCCNC(=N)N)C(=O)N[C@@H](CCCCN)C(=O)N[C@@H](CCCCN)C(=O)O [CSP1-E1A/F7Cha/I12Cha] (H-AMRLSK[Cha]FRDF[Cha]LQRKK-OH) |  |  | 72 | 
3 | CSCC[C@H](NC(=O)[C@H](C)N)C(=O)N[C@@H](CCCNC(=N)N)C(=O)N[C@@H](CC(C)C)C(=O)N[C@@H](CO)C(=O)N[C@@H](CCCCN)C(=O)N[C@@H](CC1CCCCC1)C(=O)N[C@@H](Cc1ccccc1)C(=O)N[C@@H](CCCNC(=N)N)C(=O)N[C@@H](CC(=O)O)C(=O)N[C@@H](Cc1ccccc1)C(=O)N[C@@H](CCC(C)C)C(=O)N[C@@H](CC(C)C)C(=O)N[C@@H](CCC(N)=O)C(=O)N[C@@H](CCCNC(=N)N)C(=O)N[C@@H](CCCCN)C(=O)N[C@@H](CCCCN)C(=O)O [CSP1-E1A/F7Cha/I12HLeu] (H-AMRLSK[Cha]FRDF[hLeu]LQRKK-OH) |  |  | 57 | 
4 | CC[C@H](C)[C@H](NC(=O)[C@H](Cc1ccccc1)NC(=O)[C@H](CC(=O)O)NC(=O)[C@H](CCCNC(=N)N)NC(=O)[C@H](Cc1ccccc1)NC(=O)[C@H](CC1CCCCC1)NC(=O)[C@H](CCCCN)NC(=O)[C@H](CO)NC(=O)[C@H](CC(C)C)NC(=O)[C@H](CCCNC(=N)N)NC(=O)[C@H](CCSC)NC(=O)[C@H](C)N)C(=O)N[C@@H](CC(C)C)C(=O)N[C@@H](CCC(N)=O)C(=O)N[C@@H](CCCNC(=N)N)C(=O)N[C@@H](CCCCN)C(=O)N[C@@H](CCCCN)C(=O)O [CSP1-E1A/F7Cha] (H-AMRLSK[Cha]FRDFILQRKK-OH) | 4 | 4 | 36 | 
5 | CC[C@H](C)[C@H](NC(=O)[C@H](Cc1ccccc1)NC(=O)[C@H](CC(=O)O)NC(=O)[C@H](CCCNC(=N)N)NC(=O)[C@H](Cc1ccccc1)NC(=O)[C@H](CCC(C)C)NC(=O)[C@H](CCCCN)NC(=O)[C@H](CO)NC(=O)[C@H](CC(C)C)NC(=O)[C@H](CCCNC(=N)N)NC(=O)[C@H](CCSC)NC(=O)[C@H](C)N)C(=O)N[C@@H](CC(C)C)C(=O)N[C@@H](CCC(N)=O)C(=O)N[C@@H](CCCNC(=N)N)C(=O)N[C@@H](CCCCN)C(=O)N[C@@H](CCCCN)C(=O)O [CSP1-E1A/F7HLeu] (H-AMRLSK[hLeu]FRDFILQRKK-OH) |  |  | 72 | 
6 | CSCC[C@H](NC(=O)[C@@H](N)CCC(=O)O)C(=O)N[C@@H](CCCNC(=N)N)C(=O)N[C@@H](CC(C)C)C(=O)N[C@@H](CO)C(=O)N[C@@H](CCCCN)C(=O)N[C@@H](CC1CCCCC1)C(=O)N[C@@H](Cc1ccccc1)C(=O)N[C@@H](CCCNC(=N)N)C(=O)N[C@@H](CC(=O)O)C(=O)N[C@@H](Cc1ccccc1)C(=O)N[C@@H](CC1CCCCC1)C(=O)N[C@@H](CC(C)C)C(=O)N[C@@H](CCC(N)=O)C(=O)N[C@@H](CCCNC(=N)N)C(=O)N[C@@H](CCCCN)C(=O)N[C@@H](CCCCN)C(=O)O [CSP1-F7Cha/I12Cha] (H-EMRLSK[Cha]FRDF[Cha]LQRKK-OH) | 3 | 6 |  | < 1
